Test results reported in ChEMBL document CHEMBL1250516, “Potent and fully noncompetitive peptidomimetic inhibitor of multidrug resistance P-glycoprotein” (J Med Chem, 2010).
pIC50: −log10 of the molar value. Square brackets hold non-standard residues; d marks the D form. Peptide text beside a SMILES is read from it. * marks the point of attachment. Hyp = O=C(O)[C@@H]1C[C@@H](O)CN1; Aad = N[C@@H](CCCC(=O)O)C(=O)O; Cbz = O=C(OCc1ccccc1)*; PhAc = O=C(Cc1ccccc1)*; Boc = CC(C)(C)OC(=O)*; OBn = c1ccc(CO*)cc1; Bn = c1ccc(C*)cc1; OtBu = CC(C)(C)O*; tBu = CC(C)(C)*

Assays:
[1] = target: T1, MDR1 (P-glycoprotein, ABCB1) (Homo sapiens, UniProt P08183); assay: Inhibition of human MDR1 expressed in mouse NIH3T3 cells assessed as inhibition of drug efflux in at 10 uM by flow cytometry; format: cell-based; details: mouse NIH3T3 cells expressing human MDR1
[2] = target: T1, MDR1 (P-glycoprotein, ABCB1); assay: Inhibition of human MDR1 expressed in mouse NIH3T3 cells assessed as inhibition of drug efflux in at 2 uM by flow cytometry; format: cell-based; details: mouse NIH3T3 cells expressing human MDR1
[3] = target: P-glycoprotein (ABCB1) (Homo sapiens, UniProt P08183); assay: Inhibition of p-glycoprotein expressed in human K562/R7 cells assessed as inhibition of drug efflux at 10 uM by flow cytometry; format: cell-based; details: K562/R7 cells expressing P-glycoprotein
In short: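 K562/R7 cells (1×10⁶/mL RPMI 1640) were incubated for 1 h at 37 °C with 10 μM daunorubicin (final), with or without 10 μM compound. Cells were washed in ice-cold PBS, kept on ice, and retained fluorescence was read by flow cytometry. Cyclosporin A served as positive control. Duplicate experiments carried out twice.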

[4] = Cytotoxicity against mouse NIH/3T3 cells assessed as decrease in cell viability at > 2 uM after 72 hrs by MTT assay; format: cell-based; details: nih3t3, 72 h
In short: (§1)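 Parental NIH3T3 or NIH3T3/P-gp (human MDR1-G185 transfected) cells were seeded at 2500 cells/well and allowed to attach for 24 h at 37 °C in 5% CO2. Compound was added at increasing concentrations in 1% DMSO and incubated for 72 h. Viability was read by MTT colorimetric assay. 100% survival was taken as cell number without compound.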

[5] = Cytotoxicity against mouse NIH/3T3 cells assessed as effect on cell viability up to 1 uM after 72 hrs by MTT assay; format: cell-based; details: nih3t3, 72 h; in short: as §1
[6] = target: T2, ATP-dependent translocase ABCB1 (Homo sapiens, UniProt P08183); assay: Displacement of daunorubicin form H-site of human MDR1 expressed in mouse NIH3T3 cells at 0.11 to 1 uM by noncompetitive binding assay; format: cell-based; details: in the assay text read “Hoechst 33342” for “daunorubicin”
In short: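 NIH3T3/P-gp and NIH3T3 cells (10⁵) were incubated with daunorubicin (5, 10, 15, 20 μM) or Hoechst 33342 (0–10 μM), with inhibitor at 0, 0.11, 0.22, 0.33 or 1 μM. Drug retained inside the cells after 1 h was measured by flow cytometry. Data were fitted to Michaelis–Menten to give Rmax and KM. KI came from Rmax⁰ = Rmax/(1+[I]/KI). Mean of two duplicate experiments.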

[7] = Cytotoxicity against mouse NIH/3T3 cells expressing human MDR1 assessed as decrease in cell viability at > 2 uM after 72 hrs by MTT assay; format: ADME, cell-based; details: nih3t3, 72 h; in short: as §1
[8] = target: MRP1 (multidrug resistance-associated protein 1) (Homo sapiens, UniProt P33527); assay: Inhibition of MRP1 expressed in BHK cells assessed as inhibition of drug efflux at 10 uM; format: cell-based; details: hamster, BHK cells expressing MRP1
In short: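 BHK-21 cells expressing MRP1 were treated with compound at 10 μM in a flow-cytometric drug efflux inhibition assay. % inhibition of efflux was calculated as for the P-gp assay. Duplicates run twice.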

[9] = target: T2, ATP-dependent translocase ABCB1; assay: Inhibition of human MDR1 expressed in mouse NIH3T3 cells assessed as potentiation of daunorubicin-mediated cytotoxicity at 1 uM; format: cell-based; details: nih3t3, 1 µM
In short: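 Control NIH3T3 and NIH3T3/P-gp cells were seeded at 2500 cells/well and settled for 24 h. They were then exposed for 72 h at 37 °C in 5% CO2 to increasing daunorubicin concentrations with 1 μM modulator. Survival was read by MTT, with 100% taken as cell number without anticancer drug.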

[10] = Cytotoxicity against mouse NIH/3T3 cells expressing human MDR1 assessed as effect on cell viability up to 1 uM after 72 hrs by MTT assay; format: ADME, cell-based; details: nih3t3, 72 h; in short: as §1
[11] = target: T2, ATP-dependent translocase ABCB1; assay: Displacement of daunorubicin form R-site of human MDR1 expressed in mouse NIH3T3 cells at 0.11 to 1 uM by noncompetitive binding assay
[12] = target: T2, ATP-dependent translocase ABCB1; assay: Inhibition of human MDR1 expressed in mouse NIH3T3 cells assessed as inhibition of drug efflux by flow cytometry; format: cell-based
[13] = target: T3, BCRP (ABCG2) (Homo sapiens, UniProt Q9UNQ0); assay: Inhibition of BCRP expressed in HEK293 cells assessed as inhibition of drug efflux at 10 uM by flow cytometry; format: cell-based; details: HEK293 cells expressing BCRP
T3 sequence (Q9UNQ0 whole entry): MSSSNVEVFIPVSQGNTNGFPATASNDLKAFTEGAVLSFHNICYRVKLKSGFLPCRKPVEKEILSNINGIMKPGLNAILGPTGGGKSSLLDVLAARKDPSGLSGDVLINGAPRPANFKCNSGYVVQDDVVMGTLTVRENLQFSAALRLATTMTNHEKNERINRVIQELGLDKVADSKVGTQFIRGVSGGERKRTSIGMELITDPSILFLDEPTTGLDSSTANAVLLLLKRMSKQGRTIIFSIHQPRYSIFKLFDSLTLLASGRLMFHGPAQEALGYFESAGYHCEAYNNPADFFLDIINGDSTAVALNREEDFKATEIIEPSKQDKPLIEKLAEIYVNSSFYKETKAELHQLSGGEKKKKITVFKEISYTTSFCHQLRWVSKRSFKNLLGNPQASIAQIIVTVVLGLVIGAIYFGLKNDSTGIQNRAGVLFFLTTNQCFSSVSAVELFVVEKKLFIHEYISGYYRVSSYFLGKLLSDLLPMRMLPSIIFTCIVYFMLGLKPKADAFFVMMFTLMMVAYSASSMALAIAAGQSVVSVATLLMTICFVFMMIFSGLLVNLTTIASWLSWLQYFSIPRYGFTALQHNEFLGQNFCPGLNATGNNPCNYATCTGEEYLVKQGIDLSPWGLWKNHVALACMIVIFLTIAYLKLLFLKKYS
In short: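 Human embryonic kidney 293 cells transfected with BCRP/ABCG2, tested with each compound at 10 μM. Intracellular fluorescent transported drug measured by flow cytometry. % efficacy = 100 × (FA − FBG)/(Fe − FBG): FA is transporter-expressing cells with drug, FBG is without drug (background), and Fe is control cells lacking the transporter. Mean of duplicate experiments carried out twice.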

Chain of P-glycoprotein (ABCB1) (P08183 whole entry): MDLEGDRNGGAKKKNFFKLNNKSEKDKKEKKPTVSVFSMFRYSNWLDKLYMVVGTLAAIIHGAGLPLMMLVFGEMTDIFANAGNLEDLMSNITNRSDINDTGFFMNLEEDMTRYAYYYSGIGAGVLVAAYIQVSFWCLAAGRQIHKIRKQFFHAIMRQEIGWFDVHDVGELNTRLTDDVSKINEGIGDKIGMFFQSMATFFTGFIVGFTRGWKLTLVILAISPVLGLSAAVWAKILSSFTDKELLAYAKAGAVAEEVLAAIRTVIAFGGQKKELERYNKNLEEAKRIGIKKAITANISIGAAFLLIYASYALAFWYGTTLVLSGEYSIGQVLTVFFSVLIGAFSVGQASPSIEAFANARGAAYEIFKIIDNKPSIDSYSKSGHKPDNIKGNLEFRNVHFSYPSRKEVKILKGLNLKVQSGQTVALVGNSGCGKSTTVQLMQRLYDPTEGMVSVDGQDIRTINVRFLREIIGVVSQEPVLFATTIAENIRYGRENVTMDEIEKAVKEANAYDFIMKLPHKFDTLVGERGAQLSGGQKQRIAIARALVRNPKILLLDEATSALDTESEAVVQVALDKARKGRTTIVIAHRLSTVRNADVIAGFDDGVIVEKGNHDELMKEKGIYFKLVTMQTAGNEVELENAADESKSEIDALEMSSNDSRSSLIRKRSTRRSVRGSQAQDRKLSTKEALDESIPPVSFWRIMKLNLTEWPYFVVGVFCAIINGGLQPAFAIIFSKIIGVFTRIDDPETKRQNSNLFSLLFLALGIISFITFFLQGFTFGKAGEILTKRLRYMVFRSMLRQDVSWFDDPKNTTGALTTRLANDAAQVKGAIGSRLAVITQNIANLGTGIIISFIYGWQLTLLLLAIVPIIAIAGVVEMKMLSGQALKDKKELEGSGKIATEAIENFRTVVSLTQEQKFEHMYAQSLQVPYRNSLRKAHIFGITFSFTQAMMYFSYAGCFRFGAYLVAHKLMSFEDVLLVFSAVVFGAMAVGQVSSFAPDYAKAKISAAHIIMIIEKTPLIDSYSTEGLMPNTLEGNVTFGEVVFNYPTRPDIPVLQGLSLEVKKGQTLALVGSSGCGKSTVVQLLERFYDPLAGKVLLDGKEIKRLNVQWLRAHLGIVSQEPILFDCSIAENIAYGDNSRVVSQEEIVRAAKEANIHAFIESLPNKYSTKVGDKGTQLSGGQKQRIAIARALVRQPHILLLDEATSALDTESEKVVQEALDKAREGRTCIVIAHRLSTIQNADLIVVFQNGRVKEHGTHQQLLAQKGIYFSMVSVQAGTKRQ
T2 sequence (P08183 whole entry): as above
T1 sequence (P08183 whole entry): as above

Structure (SMILES): CC(C)(C)OC(=O)N[C@@H](CC(=O)OCc1ccccc1)C(=O)C[C@H](CCCCNC(=O)OCc1ccccc1)C(=O)OCc1ccccc1
- inhibition at 10 µM [1]: 35.7%

Structure (SMILES): CC(C)(C)OC(=O)N[C@@H](CCOC(=O)Cc1ccccc1)C(=O)N[C@@H](CCCCNC(=O)OCc1ccccc1)C(=O)OC(C)(C)C
- inhibition at 10 µM [1]: 59.6%

Structure (SMILES): CC(C)(C)OC(=O)N[C@@H](CCOC(=O)C1CCCCC1)C(=O)N[C@@H](CCCCNC(=O)OCc1ccccc1)C(=O)OC(C)(C)C
- inhibition at 10 µM [1]: 61.8%

Structure (SMILES): CC(C)(C)OC(=O)N[C@@H](CCCOC(=O)C1CCCCC1)C(=O)N[C@@H](CCCCNC(=O)OCc1ccccc1)C(=O)OC(C)(C)C
- inhibition at 10 µM [1]: 82.3%
- inhibition at 2 µM [2]: 35.7%
- inhibition at 10 µM [3]: 80.4%

Structure (SMILES): CC(C)(C)OC(=O)N[C@@H](CCOCc1ccccc1)C(=O)N[C@@H](CCCCNC(=O)OCc1ccccc1)C(=O)OC(C)(C)C
- inhibition at 10 µM [1]: 49.2%

Structure (SMILES): CC(C)(C)OC(=O)N[C@H](CN[C@@H](CCCCNC(=O)OCc1ccccc1)C(=O)OC(C)(C)C)Cc1ccc(OC(C)(C)C)cc1
- inhibition at 10 µM [1]: 49.1%

Structure (SMILES): CC(C)(C)OC(=O)[C@H](CCCCNC(=O)OCc1ccccc1)NC[C@@H]1C[C@@H](OCc2ccccc2)CN1C(=O)OC(C)(C)C
- Activity [4]: Toxic
- Activity [5]: Non-toxic
- Activity [6]: Active
- inhibition at 10 µM [3]: 77.6%
- Activity [7]: Toxic
- inhibition at 10 µM [8]: 9%
- inhibition (INH) [9]: Active
- Activity [10]: Non-toxic
- Activity [11]: Active

Structure (SMILES): CC(C)(C)OC(=O)[C@H](CCCCNC(=O)OCc1ccccc1)NC(=O)[C@@H]1C[C@@H](OC(=O)C2CCCCC2)CN1C(=O)OC(C)(C)C
- pIC50 [12]: 5.77
- inhibition at 10 µM [1]: 106%
- inhibition at 10 µM [3]: 94.9%
- inhibition at 10 µM [13]: 11.2%

Structure (SMILES): CC(C)(C)OC(=O)[C@H](CCCCNC(=O)OCc1ccccc1)NC(=O)[C@@H]1C[C@@H](OCC2CCCCC2)CN1C(=O)OC(C)(C)C
- inhibition at 10 µM [1]: 76.6%
- inhibition at 2 µM [2]: 82.2%
- inhibition at 10 µM [3]: 79.8%

Structure (SMILES): O=C(CCC(=O)N[C@@H](CCC(=O)OCC1CCCCC1)C(=O)OCc1ccccc1)N[C@@H](CCC(=O)OCc1ccccc1)C(=O)OCc1ccccc1
- inhibition at 10 µM [1]: 29.3%

Structure (SMILES): CC(C)(C)OC(=O)CNC(=O)[C@H](Cc1ccc(OC(C)(C)C)cc1)NC(=O)OC(C)(C)C
- inhibition at 10 µM [1]: 93.4%
- inhibition at 2 µM [2]: 38%

Structure (SMILES): CC(C)(C)OC(=O)CC(C(=O)[C@H](Cc1ccc(OC(C)(C)C)cc1)NC(=O)OC(C)(C)C)S(=O)(=O)c1ccccc1 (stereo not given in full)
- pIC50 [12]: 5.81
- inhibition at 10 µM [1]: 106%

Structure (SMILES): CC(C)(C)OC(=O)CC(C(O)[C@H](Cc1ccc(OC(C)(C)C)cc1)NC(=O)OC(C)(C)C)S(=O)(=O)c1ccccc1 (stereo not given in full)
- inhibition at 10 µM [1]: 104%

Structure (SMILES): CC(C)(C)OC(=O)C/C=C/[C@H](Cc1ccc(OC(C)(C)C)cc1)NC(=O)OC(C)(C)C
- inhibition at 10 µM [1]: 71.2%

Structure (SMILES): CC(C)(C)OC(=O)CCC[C@@H](Cc1ccc(OC(C)(C)C)cc1)NC(=O)OC(C)(C)C
- inhibition at 10 µM [1]: 78.7%

Structure (SMILES): CC(C)(C)OC(=O)N[C@@H](Cc1ccc(OC(C)(C)C)cc1)C(=O)CS(=O)(=O)c1ccccc1
- inhibition at 10 µM [1]: 49.1%

Structure (SMILES): CC(C)(C)OC(=O)N[C@@H](CC(=O)OCc1ccccc1)C(=O)CCC(=O)N[C@@H](CCCCNC(=O)OCc1ccccc1)C(=O)OC(C)(C)C
- inhibition at 10 µM [1]: 67.7%

Structure (SMILES): CC(C)(C)OC(=O)N[C@@H](CCC(=O)OCc1ccccc1)C(=O)N[C@@H](CCCCNC(=O)OCc1ccccc1)C(=O)OC(C)(C)C (Boc-Glu(OBn)-Lys(Cbz)-OtBu)
- inhibition at 10 µM [1]: 63.7%

Structure (SMILES): CC(C)(C)OC(=O)CC[C@H](NC(=O)OC(C)(C)C)C(=O)N[C@@H](CCCCNC(=O)OCc1ccccc1)C(=O)OC(C)(C)C (Boc-Glu(OtBu)-Lys(Cbz)-OtBu)
- inhibition at 10 µM [1]: 37.2%

Structure (SMILES): CC(C)(C)OC(=O)N[C@@H](Cc1ccc(OC(C)(C)C)cc1)C(=O)N[C@@H](CCCCNC(=O)OCc1ccccc1)C(=O)OC(C)(C)C (Boc-Tyr(tBu)-Lys(Cbz)-OtBu)
- inhibition at 10 µM [1]: 34%

Structure (SMILES): CC(C)(C)OC(=O)N[C@@H](CCCC(=O)OCc1ccccc1)C(=O)N[C@@H](CCCCNC(=O)OCc1ccccc1)C(=O)OC(C)(C)C (Boc-[Aad](OBn)-Lys(Cbz)-OtBu)
- inhibition at 10 µM [1]: 97.8%
- inhibition at 2 µM [2]: 37%
- inhibition at 10 µM [3]: 65.5%

Structure (SMILES): CC(C)(C)OC(=O)[C@H](CCCCNC(=O)OCc1ccccc1)NC(=O)[C@@H]1C[C@@H](OCc2ccccc2)CN1C(=O)OC(C)(C)C (Boc-[Hyp](Bn)-Lys(Cbz)-OtBu)
- inhibition at 2 µM [2]: 120%
- inhibition at 10 µM [3]: 83.5%
- inhibition at 10 µM [8]: 7%

Structure (SMILES): CC(C)(C)OC(=O)[C@H](CCCCNC(=O)OCc1ccccc1)NC(=O)[C@@H]1C[C@@H](OC(=O)Cc2ccccc2)CN1C(=O)OC(C)(C)C (Boc-[Hyp](PhAc)-Lys(Cbz)-OtBu)
- inhibition at 10 µM [1]: 68.2%
- inhibition at 10 µM [3]: 88.2%
- inhibition at 10 µM [13]: 10%

Structure (SMILES): CC(C)(C)OC(=O)N[C@@H](CC(=O)OCc1ccccc1)C(=O)N[C@@H](CCCCNC(=O)OCc1ccccc1)C(=O)OC(C)(C)C [REVERSIN 121] (Boc-Asp(OBn)-Lys(Cbz)-OtBu)
- pIC50 [12]: 5.85
- inhibition at 10 µM [1]: 75.8%
- inhibition at 10 µM [3]: 88%

Structure (SMILES): O=C(CCC(=O)N[C@@H](CCC(=O)OCc1ccccc1)C(=O)OCc1ccccc1)N[C@@H](CCC(=O)OCc1ccccc1)C(=O)OCc1ccccc1 [REVERSIN 213]
- inhibition at 10 µM [1]: 26.6%
